From ChEMBL document CHEMBL4834403, “Design and Synthesis of Novel Epigenetic Inhibitors Targeting Histone Deacetylases, DNA Methyltransferase 1, and Lysine Methyltransferase G9a with In Vivo Efficacy in Multiple Myeloma” (J Med Chem, 2021)
Activity calls are given as the source filed them. No cut-off for these calls is given here.

Assays:
[1] = biological target: T1, Protein deacetylase HDAC6 (Homo sapiens, UniProt Q9UBN7); experiment: Inhibition of full length human N-terminal GST-tagged HDAC6 using fluorogenic acetylated peptide as substrate incubated for 30 mins by fluorescence plate reader assay
T1 sequence (Q9UBN7 whole entry): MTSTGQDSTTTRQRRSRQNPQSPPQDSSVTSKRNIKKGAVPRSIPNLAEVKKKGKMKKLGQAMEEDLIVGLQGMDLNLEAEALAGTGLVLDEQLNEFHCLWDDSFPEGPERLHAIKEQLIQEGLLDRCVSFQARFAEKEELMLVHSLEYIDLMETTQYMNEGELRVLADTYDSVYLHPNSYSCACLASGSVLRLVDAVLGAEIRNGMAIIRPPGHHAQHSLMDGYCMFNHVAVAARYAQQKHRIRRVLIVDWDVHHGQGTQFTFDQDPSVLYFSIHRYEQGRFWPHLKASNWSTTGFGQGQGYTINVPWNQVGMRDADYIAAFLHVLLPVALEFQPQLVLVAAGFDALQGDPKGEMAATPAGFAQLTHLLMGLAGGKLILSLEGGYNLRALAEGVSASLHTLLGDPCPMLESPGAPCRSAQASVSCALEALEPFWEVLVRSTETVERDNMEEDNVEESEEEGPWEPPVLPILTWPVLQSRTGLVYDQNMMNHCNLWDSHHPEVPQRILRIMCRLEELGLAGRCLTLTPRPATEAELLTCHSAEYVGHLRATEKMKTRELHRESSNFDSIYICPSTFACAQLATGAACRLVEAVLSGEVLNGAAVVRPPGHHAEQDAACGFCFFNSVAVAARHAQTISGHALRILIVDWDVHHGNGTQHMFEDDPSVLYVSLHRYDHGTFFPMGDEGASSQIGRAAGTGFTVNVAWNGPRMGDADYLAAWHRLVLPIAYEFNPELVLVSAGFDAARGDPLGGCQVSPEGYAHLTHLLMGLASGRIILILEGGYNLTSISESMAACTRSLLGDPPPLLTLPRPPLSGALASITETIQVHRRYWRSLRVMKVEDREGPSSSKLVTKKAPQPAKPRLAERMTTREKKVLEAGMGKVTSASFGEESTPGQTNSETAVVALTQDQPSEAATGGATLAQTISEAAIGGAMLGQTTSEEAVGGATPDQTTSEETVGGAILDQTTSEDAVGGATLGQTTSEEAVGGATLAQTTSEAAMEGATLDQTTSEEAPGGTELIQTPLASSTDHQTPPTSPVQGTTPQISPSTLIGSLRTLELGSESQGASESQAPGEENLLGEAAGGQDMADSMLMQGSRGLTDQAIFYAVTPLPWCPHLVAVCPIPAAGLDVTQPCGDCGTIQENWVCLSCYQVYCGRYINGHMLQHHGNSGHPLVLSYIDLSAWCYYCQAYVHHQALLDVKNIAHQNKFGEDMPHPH

[2] = biological target: T2, Histone-lysine N-methyltransferase EHMT2 (Homo sapiens) (UniProt Q96KQ7); experiment: Inhibition of G9A in human MM1.S cells assessed as decrease in H3K9Me2 levels up to 1000 nM after 48 hrs by Western blot analysis; type: cell-based; details: dose nM <=1000, time 48.0 hrs
T2 sequence (whole entry): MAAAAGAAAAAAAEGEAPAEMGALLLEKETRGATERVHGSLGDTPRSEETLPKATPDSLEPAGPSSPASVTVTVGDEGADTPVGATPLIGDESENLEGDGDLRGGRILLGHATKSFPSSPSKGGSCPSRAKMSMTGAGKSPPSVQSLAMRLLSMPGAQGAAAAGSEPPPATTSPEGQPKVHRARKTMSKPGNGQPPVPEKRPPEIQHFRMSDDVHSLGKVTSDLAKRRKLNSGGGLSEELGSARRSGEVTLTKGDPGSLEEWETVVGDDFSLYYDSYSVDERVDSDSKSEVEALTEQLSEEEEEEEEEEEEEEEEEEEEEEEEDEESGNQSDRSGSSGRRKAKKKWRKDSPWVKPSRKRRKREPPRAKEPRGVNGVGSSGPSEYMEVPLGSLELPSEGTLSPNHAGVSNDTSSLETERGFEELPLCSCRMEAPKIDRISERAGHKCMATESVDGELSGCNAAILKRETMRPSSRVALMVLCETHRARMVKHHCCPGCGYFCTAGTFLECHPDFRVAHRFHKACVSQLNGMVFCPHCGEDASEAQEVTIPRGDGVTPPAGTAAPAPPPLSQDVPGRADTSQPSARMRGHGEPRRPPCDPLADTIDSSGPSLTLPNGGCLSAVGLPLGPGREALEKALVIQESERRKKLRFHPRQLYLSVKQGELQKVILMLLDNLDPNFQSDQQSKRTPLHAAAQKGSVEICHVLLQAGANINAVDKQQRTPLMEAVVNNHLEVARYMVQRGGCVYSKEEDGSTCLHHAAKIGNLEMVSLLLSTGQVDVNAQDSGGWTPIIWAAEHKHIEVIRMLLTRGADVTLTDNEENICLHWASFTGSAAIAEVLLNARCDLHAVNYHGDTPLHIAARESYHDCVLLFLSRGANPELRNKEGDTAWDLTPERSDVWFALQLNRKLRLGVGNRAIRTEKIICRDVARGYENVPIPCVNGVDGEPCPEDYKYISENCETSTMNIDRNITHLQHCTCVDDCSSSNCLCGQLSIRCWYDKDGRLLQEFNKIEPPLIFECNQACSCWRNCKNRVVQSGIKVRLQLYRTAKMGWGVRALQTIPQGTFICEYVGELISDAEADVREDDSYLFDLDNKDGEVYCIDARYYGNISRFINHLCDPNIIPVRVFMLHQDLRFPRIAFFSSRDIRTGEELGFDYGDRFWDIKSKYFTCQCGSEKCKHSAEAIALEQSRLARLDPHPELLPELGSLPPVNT
In short: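 MM1.S cells exposed 48 h across a concentration range. Global H3K9Ac and H3K9me2 read by Western blot; run in duplicate.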

[3] = biological target: CYP3A4 (Homo sapiens, UniProt P08684); experiment: Inhibition of CYP3A4 in human liver microsomes at 10 uM incubated for 10 mins in presence of NADPH by LC-MS/MS analysis relative to control; type: ADME
Chain of CYP3A4 (P08684 whole entry): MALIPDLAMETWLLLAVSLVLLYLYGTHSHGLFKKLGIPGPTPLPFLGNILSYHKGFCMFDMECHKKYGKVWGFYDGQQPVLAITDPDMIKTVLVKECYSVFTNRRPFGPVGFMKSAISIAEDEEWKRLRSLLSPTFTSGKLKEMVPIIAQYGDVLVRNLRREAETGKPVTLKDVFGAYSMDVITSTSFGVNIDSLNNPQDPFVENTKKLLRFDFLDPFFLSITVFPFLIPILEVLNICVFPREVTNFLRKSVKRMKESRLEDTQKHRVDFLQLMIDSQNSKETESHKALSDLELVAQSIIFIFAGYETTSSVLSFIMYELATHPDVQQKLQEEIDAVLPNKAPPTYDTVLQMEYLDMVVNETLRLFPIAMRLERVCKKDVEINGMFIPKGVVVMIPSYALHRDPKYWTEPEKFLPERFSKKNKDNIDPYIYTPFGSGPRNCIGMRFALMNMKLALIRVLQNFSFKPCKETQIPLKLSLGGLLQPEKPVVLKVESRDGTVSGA

[4] = Intrinsic clearance in mouse pooled hepatocytes; type: ADME, cell-based, Hepatocyte; details: read-out: CLH
[5] = Kinetic solubility of the compound; type: physicochemical; details: read-out: Kinetic_solubility
[6] = Apparent oral clearance in BALB/c RAG2-/- gammaC-/- mouse at 10 mg/kg, ip measured up to 24 hrs by UPLC-triple quadrupole MS analysis; type: ADME, organism-based; details: in vivo
[7] = Apparent oral clearance in BALB/c RAG2-/- gammaC-/- mouse at 10 mg/kg, ip using 80% saline 10% Tween20 and 10% DMSO formulation measured up to 24 hrs by UPLC-triple quadrupole MS analysis; type: ADME, organism-based; details: in vivo
[8] = Toxicity in BALB/c RAG2-/- gammaC-/- mouse xenografted with human MM1.S cells assessed as effect on body weight at 10 mg/kg, ip administered for 5 consecutive days followed by 2 days rest and measured after 35 days; type: organism-based; details: in vivo, 840 h, time 35 day

Question: Which IC50 [1] does the source give for `COc1cc2c(NCC3CCN(c4ncc(C(=O)NO)cn4)CC3)cc(-c3ccc(C)o3)nc2cc1OCCCN1CCCC1` here?
Answer: 0.152 µM

Question: What does the source list for `COc1cc2nc(-c3ccc(C)o3)cc(NCC3CCN(c4ncc(C(=O)NO)cn4)CC3)c2cc1OC`?
Answer: inhibition [2]: inactive; inhibition at 10 min, 10 µM [3]: 50.8%; CLint scaled [4]: 24.6 L/h/kg; solubility kinetic [5]: < 0.987 µg/mL; CL/F [6]: 13.3 mL/min; CL/F [7]: 8.83 mL/min; Activity [8]: Non-Toxic
